The list is a sample of the results.
Apaf1 activ: activators of human Apaf-1 apoptosome, primary screen, biochemical, DEVD-Rh110 fluorescence, uHTS; Apoptotic protease-activating factor 1 (Homo sapiens), O14727; Apaf-1 apoptosome caspase-3 activation; active compounds read low; activity change, negative = activation, % at 20 µM; 330,000 compounds, 0.31% hits; AID 489031, 2010;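 active = activity change at or below -40% at 20 µM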
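System: Reconstituted apoptosome of Apaf-1, cytochrome c, caspase-9, procaspase-3 | Reagent: dATP, cytochrome c, and (Z-DEVD)2-Rh110 caspase-3 substrate | Times: 30 min compound preincubation and 50 min reaction, both room temperature | Detection: Caspase-3-released Rh110 fluorescence, 540 nm emission, 480 nm excitation | Measure: Caspase-3 activity via Apaf-1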
Rh110 act interf: Rh110 fluorescence interference by putative Apaf-1 activators, confirmation, artefact control for Apaf-1 activator project, biochemical, 20 µM. shares compounds with Apaf1 activ. quenched caspase reaction, Ex480/Em540. fluorescence interference (activity change), % at 20 µM, hits read low. 980 tested, under 10 active. AID 504616, 2011;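 active = mean activity change at or below -40% when tested at 20 µM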
Apaf-1 act conf: Apaf-1 activators, single-dose retest, confirmation, biochemical, fluorescence, DEVD-Rh110, 20 µM; shares compounds with Apaf1 activ; reconstituted apoptosome caspase-3 activity; active compounds read low; activity change, negative = activation, % at 20 µM; 980 compounds, 5% hits; AID 504617, 2011;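 active = mean activity change at or below -40%, meaning activation of 40% or more, at 20 µM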
Apaf1 act interf: fluorescence interference of Apaf-1 activator hits, dose response, artefact control for Apaf-1 activator project. shares compounds with Apaf1 activ. fluorescence interference counterscreen, Apaf-1 activator assay. EC50, µM. 55 tested, under 10 active. AID 588592, 2011; call rule not given here
An asterisk follows results filed as active; . = no result shown.

SMILES	Apaf1 activ	Rh110 act interf	Apaf-1 act conf	others
O=C(c1ccc(S(=O)(=O)N2CCCC2)cc1)N(c1ccccc1)C1C=CS(=O)(=O)C1 (stereo not drawn)	-56*	5	10
O=C(O)CCCNc1cc(N2CCN(C(=O)c3ccco3)CC2)c2noc3c2c1C(=O)c1ccccc1-3	60	.	.
COc1ccccc1/C=C1/C(=O)N(c2ccccc2)N=C1C	93	.	.
O=c1[nH]nc(-c2ccc(OCc3ccc(Cl)cc3Cl)cc2)o1	-54*	.	.
O=P(CCCCCCCCCP(=O)(c1ccccc1)c1ccccc1)(c1ccccc1)c1ccccc1	53	.	.
CCC(COC)Oc1cc(NCc2ccccc2)c2ncn(C(C)C)c2c1 (stereo not drawn)	97	.	.
Cc1nc2ccc(Cl)cc2c(-c2ccccc2Cl)c1CC(=O)O	-42*	-5	17
Cc1ccc(/C=N/NC(=O)c2ccncc2)cc1	-499*	-5	5
Oc1c(Br)cc(C=Nc2ccc3nc(-c4ccccc4)[nH]c3c2)c(O)c1Br	65	.	.
Cn1c(=O)c2[nH]c(=O)cnc2n(C)c1=S	56	.	.
Cn1c2ccccc2c(=O)n2c(=O)c3ccccc3cc12	98	.	.
COc1ccc(C(CNC(=O)COc2c(C)cc(C)cc2C)N2CCOCC2)cc1 (stereo not drawn)	66	.	.
CCSc1nnc2nc3[nH]c4c(C)cccc4c3nn12	-76*	-9	5
FC(F)(F)c1ccc(CN2C[C@@H]3C(c4ccc(Cl)nc4)C4(c5cccnc5)CC3(C4)[C@H]2c2ccccc2)cc1 (stereo partly drawn)	42	.	.
COc1ccc(C(=O)COC(=O)CCCN=C2NS(=O)(=O)c3ccccc32)c(OC)c1	51	.	.
NC(=O)C1CCN(C2=C(NS(=O)(=O)c3ccc(Br)cc3)C(=O)c3ccccc3C2=O)CC1	66	.	.
COc1ccc(Cn2nc(-c3ccccc3)c(N3CCCCC3)cc2=O)cc1	46	.	.
S=C(NCc1ccc2c(c1)OCO2)Nc1ccc2nsnc2c1	62	.	.
Cc1cnc(NC(=O)CSc2ncc(-c3ccccc3)n2Cc2ccco2)s1	42	.	.
Cc1nn(CCc2nn[nH]n2)c2nc(-c3ccc(C4CCCCC4)cc3)cc(C(F)(F)F)c12	60	.	.
CN1N=C(C(C)(C)C)CC1=O	41	.	.
C#CCOCCOCCOCCNc1nc(N2CCN(C(=O)CCCCCCCCCCNC(=O)[C@H](CCCCN)n3cc(CCO)nn3)CC2)nc(N2CCN(C(=O)CCCCCCCCCCNC(=O)[C@H](CCCCN)n3cc(C[C@@H](C)CC)nn3)CC2)n1	68	.	.
CC(Oc1ccc2c(-c3ccccc3)cc(=O)oc2c1)C(=O)NCC1CCC(C(=O)O)CC1 (stereo not drawn)	-1	.	.
O=C1Nc2ccc(S(=O)(=O)NCc3ccco3)c3cccc1c23	49	.	.
COc1ccc(-n2nc3cc(N)c(Br)cc3n2)cc1	69	.	.
SMILES	Apaf1 activ	Rh110 act interf	Apaf-1 act conf	others
C#CCOCCOCCOCCNc1nc(N2CCN(C(=O)[C@H](CCCN=C(N)N)n3cc(C(N)[C@@H](C)CC)nn3)CC2)nc(N2CCN(C(=O)[C@H](CCCCN)n3cc([C@@H](N)[C@H](C)CC)nn3)CC2)n1 (stereo partly drawn)	50	.	.
COc1ccc(N2CCN(Cc3nc4scc(-c5ccccc5)c4c(=O)[nH]3)CC2)cc1	44	.	.
Cc1cn([C@H]2C[C@H](N=[N+]=[N-])[C@@H](CO)O2)c(=O)[nH]c1=O	-43*	6	-3
O=c1cc(-c2cc3ccccc3o2)c2cc(O)ccc2o1	-234*	11	18
Cc1[nH]c(=O)[nH]c(=O)c1S(=O)(=O)Nc1ccc(F)cc1F	-265*	4	7
COc1ccccc1CCn1c(N)c(C#N)c2nc3ccccc3nc21	40	.	.
Cc1cccc2sc(N(CCCN(C)C)C(=O)c3ccc(S(=O)(=O)N4CCc5ccccc5C4)cc3)nc12	63	.	.
O=[N+]([O-])c1c(NCCCO)cc(Sc2nc3ccccc3s2)c2nonc12	98	.	.
CC(=O)Oc1ccc2c(c1)Oc1cc(OC(C)=O)ccc1C21OC(=O)c2ccccc21	-259*	-154*	-73*
c1ccc(-c2noc(CN3CCN(c4cnccn4)CC3)n2)cc1	-92*	3	1
Cc1cnc(NC(=O)C2=C(O)c3ccccc3S(=O)(=O)N2C)s1	-2	.	.
COCCCNC(=O)c1c(N)n(-c2ccccc2)c2nc3ccccc3nc12	84	.	.
Cc1cc(C)cc(OCC(=O)Nc2ccc(N3CCCC3)cc2)c1	41	.	.
NC(=O)c1c(NC(=O)CCCn2cnc([N+](=O)[O-])n2)sc2c1CCCC2	-90*	-1	16
C#CCOc1ccc(/C=C2/C(=O)N(c3cccc(C(=O)O)c3)N=C2C)cc1OC	43	.	.
CCc1ccc(NC2=CC(=O)C(=O)c3ccccc32)cc1	92	.	.

Screening results as filed in PubChem.
